We go through 3 compounds from ChEMBL document CHEMBL4130578, “Synthesis, biological evaluation and structure-activity relationship studies of hederacolchiside E and its derivatives as potential anti-Alzheimer agents” (Eur J Med Chem, 2018).

Activity calls are given as the source filed them. The calls are words filed in the database; no cut-off is given here.

Series [1] relates to PC-12. As to the kind of experiment: Cytoprotection against H2O2-induced cell injury in rat PC12 cells assessed as increase in cell viability at 20 uM preincubated for 12 hrs followed by H2O2 addition measured after 12 hrs by MTT assay. It counts as functional, cell-based. The method, boiled down: (§1)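 PC12 cells grown in RPMI-1640 with 15% FBS and penicillin/streptomycin, subcultured every 2 days and cultured 8 days before use. Cells seeded at 1 × 10^4/well, after 12 h pretreated with compound 12 h, then exposed to 200 µM H2O2 for 12 h. MTT added for 4 h, formazan dissolved in DMSO, OD 490 nm read. Viability given as % of untreated control, mean ± SD, n = 3, ANOVA with Dunnett's test.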
Background: Tetrazolium assays rely on reduction of a dye to a coloured formazan, in cell work by metabolically active cells.

In series [2] the test system is PC-12. The experiment in a line: Cytoprotection against amyloid beta (1 to 42)-induced toxicity in rat PC12 cells assessed as LDH release at 100 uM preincubated with cells followed by amyloid beta (1 to 42) addition measured after 24 hrs by LDH assay (reference value: 153%). It counts as functional. For orientation: Release of lactate dehydrogenase indicates damage to the cell membrane.

Series [3] concerns PC-12. As to the kind of experiment: Cytoprotection against amyloid beta (1 to 42)-induced damage in rat PC12 cells assessed as intracellular MDA level at 10 uM preincubated with cells followed by amyloid beta (1 to 42) addition measured after 24 hrs by TBA assay. Type of series: functional. The method, boiled down:
(§2)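 For the MDA readout, PC12 cells were given 40 µM Aβ1-42 for 24 h with or without compound (10, 50, 100 µM). Samples were mixed with two volumes of TBA reagent (0.375% TBA, 15% trichloroacetic acid, 0.1 mM EDTA) and heated at 95 °C for 40 min. After cooling and centrifugation at 3000 × g for 10 min, supernatant A532 was read. Mean ± SD, n = 3.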

Series [4] deals with PC-12. The experiment in a line: Cytoprotection against amyloid beta (1 to 42)-induced toxicity in rat PC12 cells assessed as LDH release at 10 uM preincubated with cells followed by amyloid beta (1 to 42) addition measured after 24 hrs by LDH assay (reference value: 153%). It counts as functional.
Series [5] concerns PC-12. As to the kind of experiment: Cytoprotection against amyloid beta (1 to 42)-induced damage in rat PC12 cells assessed as reduction in intracellular MDA level preincubated with cells followed by amyloid beta (1 to 42) addition measured after 24 hrs by TBA assay. Type of series: functional, cell-based. The method, boiled down: as §2
For series [6], the system named is PC-12. The experiment in a line: Cytoprotection against amyloid beta (1 to 42)-induced cell injury in rat PC12 cells assessed as cell viability at 10 uM preincubated for 12 hrs followed by amyloid beta (1 to 42) addition measured after 12 hrs by MTT assay (reference value: 55.3 +/- 1.5%). Type of series: functional. The following applies: read-out: Activity.
In series [7] the test system is PC-12. As to the kind of experiment: Cytoprotection against amyloid beta (1 to 42)-induced damage in rat PC12 cells assessed as intracellular MDA level at 100 uM preincubated with cells followed by amyloid beta (1 to 42) addition measured after 24 hrs by TBA assay. It counts as functional. The method, boiled down: as §2
Series [8] concerns PC-12. The experiment in a line: Cytoprotection against H2O2-induced cell injury in rat PC12 cells assessed as increase in cell viability at 1 to 10 uM preincubated for 12 hrs followed by H2O2 addition measured after 12 hrs by MTT assay. It counts as functional, cell-based. The method, boiled down: as §1
The test system of series [9] is PC-12. The experiment in a line: Cytoprotection against amyloid beta (1 to 42)-induced cell injury in rat PC12 cells assessed as cell viability at 100 uM preincubated for 12 hrs followed by amyloid beta (1 to 42) addition measured after 12 hrs by MTT assay (reference value: 55.3 +/- 1.5%). It counts as functional. The following applies: read-out: Activity.
The test system of series [10] is PC-12. The experiment in a line: Cytotoxicity against rat PC12 cells assessed as decrease in cell viability at 50 uM after 12 hrs by MTT assay. It counts as cell-based. The conditions noted are these: pc-12, 12 h.
For series [11], the system named is PC-12. The experiment in a line: Cytoprotection against amyloid beta (1 to 42)-induced toxicity in rat PC12 cells assessed as LDH release at 50 uM preincubated with cells followed by amyloid beta (1 to 42) addition measured after 24 hrs by LDH assay (reference value: 153%). It counts as functional.
Series [12] relates to PC-12. The experiment in a line: Cytoprotection against amyloid beta (1 to 42)-induced cell injury in rat PC12 cells assessed as cell viability at 50 uM preincubated for 12 hrs followed by amyloid beta (1 to 42) addition measured after 12 hrs by MTT assay (reference value: 55.3 +/- 1.5%). It counts as functional. The following applies: read-out: Activity.
In series [13] the test system is PC-12. As to the kind of experiment: Cytoprotection against amyloid beta (1 to 42)-induced oxidative damage in rat PC12 cells assessed as intracellular ROS level at 10 uM preincubated with cells followed by amyloid beta (1 to 42) addition measured after 24 hrs by DCFH-DA staining based flow cytometry (reference value: 51.4%). It counts as functional. A general note: A flow cytometer gives signals particle by particle.

Series [14] relates to PC-12. The experiment in a line: Cytoprotection against amyloid beta (1 to 42)-induced oxidative damage in rat PC12 cells assessed as reduction in intracellular ROS level preincubated with cells followed by amyloid beta (1 to 42) addition measured after 24 hrs by DCFH-DA staining based flow cytometry. It counts as functional, cell-based.
Series [15] concerns PC-12. As to the kind of experiment: Cytoprotection against amyloid beta (1 to 42)-induced oxidative damage in rat PC12 cells assessed as intracellular ROS level at 50 uM preincubated with cells followed by amyloid beta (1 to 42) addition measured after 24 hrs by DCFH-DA staining based flow cytometry (reference value: 51.4%). Type of series: functional.
Series [16] concerns PC-12. The experiment in a line: Cytoprotection against amyloid beta (1 to 42)-induced damage in rat PC12 cells assessed as intracellular MDA level at 50 uM preincubated with cells followed by amyloid beta (1 to 42) addition measured after 24 hrs by TBA assay. Type of series: functional. The method, boiled down: as §2
In series [17] the test system is PC-12. The experiment in a line: Cytoprotection against amyloid beta (1 to 42)-induced oxidative damage in rat PC12 cells assessed as intracellular ROS level at 100 uM preincubated with cells followed by amyloid beta (1 to 42) addition measured after 24 hrs by DCFH-DA staining based flow cytometry (reference value: 51.4%). It counts as functional.
Series [18] deals with PC-12. The experiment in a line: Cytoprotection against H2O2-induced cell injury in rat PC12 cells assessed as increase in cell viability at 1 to 50 uM preincubated for 12 hrs followed by H2O2 addition measured after 12 hrs by MTT assay. Type of series: functional, cell-based. The method, boiled down: as §1

On to `CC1=NN(c2ccccc2)C(=O)C1`, for which the outcome in series [1] was Active.
In the case of `C[C@@H]1O[C@@H](O[C@H]2[C@H](O)[C@@H](O)[C@H](OC[C@H]3O[C@@H](OC(=O)[C@]45CCC(C)(C)C[C@H]4C4=CC[C@@H]6[C@@]7(C)CC[C@H](O[C@@H]8OC[C@H](O)[C@H](O)[C@H]8O)C(C)(C)[C@@H]7CC[C@@]6(C)[C@]4(C)CC5)[C@H](O)[C@@H](O)[C@@H]3O)O[C@@H]2CO)[C@H](O)[C@H](O)[C@H]1O` [CIWUJIANOSIDE C3], the Activity in series [2] is 126.3%; in series [3], 2 nmol/mL; in series [4] it was 143.7%; in series [5], “Dose-dependent effect”; in [7] it was 1.2 nmol/mL; in [10] it was “Toxic”. The Activity in series [11] was 134.4%; in series [13] it was 45%; in [14], “Dose-dependent effect”; in series [15] it was 30.7%; in series [16], 1.6 nmol/mL; in series [17] it was 20.6%. In addition, the viability at 10 µM in series [6] was 55.9%. Also, the outcome in series [8] was Active. In addition, the viability at 100 µM in series [9] stood at 79.1%. Besides, the viability at 50 µM in [12] came to 69.9%.
In the case of `C[C@@H]1O[C@@H](O[C@H]2[C@H](O[C@H]3CC[C@]4(C)[C@H]5CC=C6[C@@H]7CC(C)(C)CC[C@]7(C(=O)O[C@@H]7O[C@H](CO)[C@@H](O[C@@H]8O[C@@H](C)[C@H](O)[C@@H](O)[C@H]8O)[C@H](O)[C@H]7O)CC[C@@]6(C)[C@]5(C)CC[C@H]4C3(C)C)OC[C@H](O[C@@H]3O[C@H](CO)[C@@H](O)[C@H](O)[C@H]3O)[C@@H]2O)[C@H](O)[C@H](O)[C@H]1O`, the result in [18] was Active. Further, the viability at 10 µM in series [6] was determined as 59.3%. In [12], the viability at 50 µM was 63.3%.
